Assay results from ChEMBL document CHEMBL1142699 (J Med Chem, 2005).
The source made the active and inactive calls. The calls are words filed in the database; no cut-off is given here. Numbered stars: 1 amine (or outer) side, 2 acyl side, 3 side chain; on linkers, the order of the positions; unused ones are H or OH. Square brackets hold non-standard residues; d marks the D form. Peptide text beside a SMILES is read from it. X1 = N[C@@H](Cc1ccccc1)CN(CC(=O)[*:2])[*:1]; Phe(4-F) = N[C@@H](Cc1ccc(F)cc1)C(=O)O

Experiments:
Nociceptin receptor [1] = target: T1, Nociceptin receptor (Homo sapiens, UniProt P41146); assay: Agonist potency against GTPgammaS binding in CHO cell membranes expressing the human NOP receptor (CHOhNOP)
Nociceptin receptor [2] = target: Nociceptin receptor (Mus musculus, UniProt P35377); assay: (§1) Inhibition of electrically evoked contraction of mouse vas deferens; format: functional
Summary of the method: (§2)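 Vas deferens from male Swiss mice (25-30 g), in Mg2+-free Krebs at 33 °C under 0.3 g resting tension. Field-stimulated with 1 ms supramaximal pulses at 0.05 Hz; twitches recorded isotonically. After ~1 h equilibration, cumulative concentration-response curves in 0.5 log steps. […] 5-8 experiments.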

Nociceptin receptor [3] = target: T1, Nociceptin receptor; assay: Receptor binding affinity for recombinant human N/OFQ peptide receptor (NOP) expressed in chinese hamster ovary cells; format: cell-based, CHO
Nociceptin receptor [4] = target: T1, Nociceptin receptor; assay: Inhibition of forskolin stimulated cAMP levels in CHO cells expressing the human NOP receptor (CHOhNOP)
[5] = target: Nociceptin receptor (Cavia porcellus) (UniProt P47748); assay: Antagonistic potency against N/OFQ in electrically evoked contractions of guinea pig ileum at 10 uM; format: functional, tissue-based
[6] = target: Nociceptin receptor (Mus musculus) (UniProt P35377); assay: as §1; format: functional; summary of the method: as §2
[7] = target: Nociceptin receptor (Cavia porcellus) (UniProt P47748); assay: Inhibition of electrically evoked contraction of guinea pig ileum at 10 uM; format: functional, tissue-based
[8] = target: Nociceptin receptor (Mus musculus) (UniProt P35377); assay: Antagonistic potency against N/OFQ in electrically evoked contraction of mouse vas deferens at 10 uM; format: functional, tissue-based
Summary of the method: (§3)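 Male Swiss mice (25-30 g). Vas deferens in 5 mL baths of Mg2+-free Krebs at 33 °C, 0.3 g tension, field-stimulated with supramaximal 1 ms pulses at 0.05 Hz, isotonic recording.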

[9] = target: Nociceptin receptor (Cavia porcellus) (UniProt P47748); assay: Maximal inhibition of electrically evoked contraction of guinea pig ileum at 10 uM; format: functional, tissue-based
[10] = target: Nociceptin receptor (Mus musculus) (UniProt P35377); assay: Maximal inhibition of electrically evoked contraction of mouse vas deferens at 10 uM; format: functional, tissue-based
Nociceptin receptor [11] = target: T1, Nociceptin receptor; assay: Agonist potency against GTPgammaS binding in CHO cell membranes expressing the human NOP receptor (CHOhNOP) at 0.1 uM
Summary of the method: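 CHOhNOP membranes (20 µg) incubated 1 h at 30 °C with gentle shaking in 50 mM Tris-HCl, 1 mM MgCl2, 100 mM NaCl, 0.2 mM EGTA, 1 mg/mL BSA, 150 µM bacitracin, 10 µM peptidase inhibitors, 100 µM GDP, 150 pM GTPγ[35S]. Nonspecific binding with 10 µM GTPγS; vacuum filtration. Data as stimulation factors (ligand/basal specific DPM); pEC50 derived.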

[12] = target: Nociceptin receptor (Cavia porcellus) (UniProt P47748); assay: Antagonistic potency against N/OFQ in electrically evoked contractions of guinea pig ileum at 1 uM; format: functional, tissue-based
Nociceptin receptor [13] = target: T1, Nociceptin receptor; assay: Inhibition of forskolin stimulated cAMP levels in CHO […] expressing the human NOP receptor (CHOhNOP); format: functional, cell-based
[14] = target: Nociceptin receptor (Mus musculus) (UniProt P35377); assay: Inhibition of electrically evoked contraction of mouse vas deferens at 10 uM; format: functional
[15] = target: Nociceptin receptor (Mus musculus) (UniProt P35377); assay: Antagonistic potency against N/OFQ in electrically evoked contraction of mouse vas deferens at 1 uM; format: functional, tissue-based; summary of the method: as §3
Nociceptin receptor [16] = target: T1, Nociceptin receptor; assay: Antagonistic potency against N/OFQ induced GTPgammaS binding to human NOP receptor expressed in CHO cell membranes at 0.1 uM; format: functional
Nociceptin receptor [17] = target: T1, Nociceptin receptor; conditions: CHO
Nociceptin receptor [18] = target: T1, Nociceptin receptor; assay: Agonist potency against GTPgammaS binding in CHO cell membranes expressing human NOP receptor (CHOhNOP)
Summary of the method: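 Membranes from CHO cells stably expressing human NOP, homogenized in 50 mM Tris-HCl/0.2 mM EGTA. 20 µg homogenate, 1 h at 30 °C. Buffer: Tris-HCl, 1 mM MgCl2, 100 mM NaCl, 0.2 mM EGTA, BSA, bacitracin, 10 µM peptidase inhibitors, 100 µM GDP, 150 pM GTPγ[35S]. Nonspecific binding defined with 10 µM GTPγS.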

T1 sequence (P41146 whole entry): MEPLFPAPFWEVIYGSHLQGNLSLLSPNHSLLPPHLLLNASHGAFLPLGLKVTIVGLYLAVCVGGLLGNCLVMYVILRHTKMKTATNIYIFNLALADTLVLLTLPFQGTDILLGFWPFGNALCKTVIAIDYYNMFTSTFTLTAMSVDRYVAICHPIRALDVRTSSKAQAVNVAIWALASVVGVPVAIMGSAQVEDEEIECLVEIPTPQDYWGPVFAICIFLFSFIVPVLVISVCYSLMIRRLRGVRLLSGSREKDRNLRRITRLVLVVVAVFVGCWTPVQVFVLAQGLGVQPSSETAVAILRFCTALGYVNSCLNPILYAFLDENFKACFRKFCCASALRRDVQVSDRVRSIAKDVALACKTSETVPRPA
Nociceptin receptor (Mus musculus), sequence (P35377 whole entry): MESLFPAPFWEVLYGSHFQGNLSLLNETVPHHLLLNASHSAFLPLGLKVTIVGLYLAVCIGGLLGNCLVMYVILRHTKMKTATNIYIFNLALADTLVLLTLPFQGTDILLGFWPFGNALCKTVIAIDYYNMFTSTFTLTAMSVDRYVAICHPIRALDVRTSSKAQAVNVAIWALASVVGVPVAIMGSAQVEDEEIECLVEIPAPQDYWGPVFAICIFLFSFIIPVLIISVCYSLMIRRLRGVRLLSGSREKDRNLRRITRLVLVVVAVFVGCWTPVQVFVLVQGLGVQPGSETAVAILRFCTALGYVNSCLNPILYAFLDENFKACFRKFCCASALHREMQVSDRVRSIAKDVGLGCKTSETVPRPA
Nociceptin receptor (Cavia porcellus), sequence (P47748 whole entry): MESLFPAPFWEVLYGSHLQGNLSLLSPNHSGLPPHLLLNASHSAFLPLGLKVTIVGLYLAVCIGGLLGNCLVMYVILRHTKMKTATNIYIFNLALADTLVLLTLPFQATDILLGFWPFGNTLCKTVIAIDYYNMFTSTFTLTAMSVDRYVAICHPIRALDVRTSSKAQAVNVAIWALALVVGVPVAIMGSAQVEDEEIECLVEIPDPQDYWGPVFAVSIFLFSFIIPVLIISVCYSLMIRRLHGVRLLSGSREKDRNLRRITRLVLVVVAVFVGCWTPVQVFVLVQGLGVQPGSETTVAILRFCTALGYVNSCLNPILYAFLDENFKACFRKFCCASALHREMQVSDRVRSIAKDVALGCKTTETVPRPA
Nociceptin receptor (Mus musculus, UniProt P35377), sequence (P35377 whole entry): as the sequence (P35377 whole entry) above

## C[C@H](NC(=O)CNC(=O)[C@@H](NC(=O)[C@H](Cc1ccc(F)cc1)NC(=O)CNC(=O)CNC[C@@H](N)Cc1ccccc1)[C@@H](C)O)C(=O)N[C@@H](CCCN=C(N)N)C(=O)N[C@@H](CCCCN)C(=O)N[C@@H](CO)C(=O)N[C@@H](C)C(=O)N[C@@H](CCCN=C(N)N)C(=O)N[C@@H](CCCCN)C(=O)N[C@@H](CCCN=C(N)N)C(=O)N[C@@H](CCCCN)C(=O)N[C@@H](CC(N)=O)C(=O)N[C@@H](CCC(N)=O)C(N)=O (H-[X1]G[Phe(4-F)]TGARKSARKRKNQ-NH2)
Nociceptin receptor [1]
  EC50: 0.209 nM
Nociceptin receptor [2]
  EC50: 1.02 nM
Nociceptin receptor [3]
  Ki: 0.02 nM
Nociceptin receptor [4]
  EC50: 0.302 nM

## CC(C)C[C@H](NC(=O)[C@H](CCCCN)NC(=O)[C@H](CCCN=C(N)N)NC(=O)[C@H](C)NC(=O)[C@H](CO)NC(=O)[C@H](CCCCN)NC(=O)[C@H](CCCN=C(N)N)NC(=O)[C@H](C)NC(=O)CNC(=O)[C@@H](NC(=O)[C@H](Cc1ccccc1)NC(=O)CNC(=O)CNC(=O)CNCc1ccccc1)[C@@H](C)O)C(=O)N[C@@H](C)C(=O)N[C@@H](CC(N)=O)C(=O)N[C@@H](CCC(N)=O)C(N)=O
[5]
  pKb: 6.21
[6]
  Log EC50: inactive
[7]
  Log EC50: inactive
[8]
  pKb: 6.07
[9]
  Emax: inactive
[10]
  Emax: inactive

## C[C@H](NC(=O)CNC(=O)[C@@H](NC(=O)[C@H](Cc1ccccc1)NC(=O)CNC(=O)CNC(=O)CNCc1ccccc1)[C@@H](C)O)C(=O)N[C@@H](CCCN=C(N)N)C(=O)N[C@@H](CCCCN)C(=O)N[C@@H](CO)C(=O)N[C@@H](C)C(=O)N[C@@H](CCCN=C(N)N)C(=O)N[C@@H](CCCCN)C(=O)N[C@@H](CCCN=C(N)N)C(=O)N[C@@H](CCCCN)C(=O)N[C@@H](CC(N)=O)C(=O)N[C@@H](CCC(=O)N(N)N)C(=O)NN
Nociceptin receptor [11]
  Log EC50: inactive
[12]
  pKb: 6.79
Nociceptin receptor [13]
  Log EC50: inactive
[7]
  Log EC50: inactive
[14]
  Log EC50: inactive
[15]
  pKb: 7.24
[9]
  Emax: inactive
[10]
  Emax: inactive
Nociceptin receptor [16]
  pKb: 9.13
Nociceptin receptor [17]
  pKb: 7.11

## C[C@H](NC(=O)CNC(=O)[C@@H](NC(=O)[C@H](Cc1ccc(F)cc1)NC(=O)CNC(=O)CNC(=O)CNCc1ccccc1)[C@@H](C)O)C(=O)N[C@@H](CCCN=C(N)N)C(=O)N[C@@H](CCCCN)C(=O)N[C@@H](CO)C(=O)N[C@@H](C)C(=O)N[C@@H](CCCN=C(N)N)C(=O)N[C@@H](CCCCN)C(=O)N[C@@H](CCCN=C(N)N)C(=O)N[C@@H](CCCCN)C(=O)N[C@@H](CC(N)=O)C(=O)N[C@@H](CCC(N)=O)C(N)=O
Nociceptin receptor [18]
  EC50: 0.407 nM
Nociceptin receptor [3]
  Ki: 0.0251 nM
Nociceptin receptor [4]
  EC50: 4.9 nM
